Assay type in all cases: functional
For assay [1], the system named is Mus musculus. As to the kind of experiment: Inhibition of phenylquinone -induced writhing in male mice by p.o. administration 20 min prior to i.p. phenylquinone (relative to aspirin). The essentials:
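Male mice, 18-20 g, dosed orally in the same aqueous saline/CMC/polysorbate 80/benzyl alcohol vehicle 20 min before intraperitoneal phenylquinone. Writhing observed for 10 min. Potency vs aspirin derived from dose-response curves by analysis of variance. Eight mice per dose group.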
(An intraperitoneal irritant provokes the stretching counted in writhing tests.)

The subject of assay [2] is Rattus norvegicus. As to the kind of experiment: Anti-inflammatory activity against carrageenan-induced paw edema in female rats relative to phenylbutazone by p.o. administration. In outline:
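Test agents given in saline/0.5% carboxymethylcellulose/0.4% polysorbate 80/0.9% benzyl alcohol aqueous vehicle. Rats killed 4 h after dosing, and both hindpaws excised and weighed. Potency vs phenylbutazone taken from dose-response plots of mean % weight increase of treated over untreated paw. Six rats per dose, at least four doses, linear parallel curves, analysis of variance.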

The test system of assay [3] is Rattus norvegicus. Nature of the assay: Chronic gastrointestinal erosive activity in male rats by the oral administration was determined. The essentials:
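Male Cox/SD rats, 190-220 g, acclimated about 1 week. Dosed orally once daily in phosphate-buffered saline (1 mL/100 g) for 7 consecutive days, 5 rats per dose. Food withdrawn on the last dosing day. Killed one day after the last dose, with body weight recorded at start and at sacrifice. Stomach and small intestine scored blind for lesions.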

Assay [4] is filed under the species Mus musculus. Nature of the assay: Dose required for the inhibition of phenylquinone-induced writhing in male mice.

SMILES strings stand for the structures.

For the molecule `O=C(O)Cc1cc(C(=O)c2ccccc2)c2sccc2c1`, the results for the Relative potency in the assay on Mus musculus [1] and with Rattus norvegicus [2] were 0.4 and 0.6, respectively.
As to `O=C(O)Cc1cc2c(c(C(=O)c3ccccc3)c1)SCC2`, the Relative potency in the assay on Mus musculus [1] is less than 1; with Rattus norvegicus [2] it was 0.6.
In the case of `O=C(O)Cc1cc(C(=O)c2ccc(Cl)cc2)c2occc2c1`, the values for the Relative potency in the assay with Mus musculus [1] and in the assay on Rattus norvegicus [2] were 33.9 and 0.6, respectively.
As to `CC(C(=O)O)c1cc(C(=O)c2ccc(Cl)cc2)c2occc2c1` (stereo not drawn), the values for the Relative potency in the assay on Mus musculus [1] and with Rattus norvegicus [2] were 42.9 and 2, respectively.
As to `C[S+]([O-])c1ccc(C(=O)c2cc(CC(=O)O)cc3ccoc23)cc1` (stereo not drawn), the figures for the Relative potency in the assay with Mus musculus [1] and in the assay with Rattus norvegicus [2] were 7.5 and 1.8, respectively.
The matching figures for `CC(C(=O)O)c1cc(C(=O)c2ccccc2)c2occc2c1` (stereo not drawn): 42.4 and 1.8.
For the molecule `O=C(O)Cc1cc(C(=O)c2ccc(Cl)cc2)c2sccc2c1`, the Relative potency is 7 in the assay with Mus musculus [1] and 1.5 in the assay on Rattus norvegicus [2].
The matching figures for `COc1ccc(C(=O)c2cc(CC(=O)O)cc3ccoc23)cc1`: 33 and 1.
With `CS(=O)(=O)c1ccc(C(=O)c2cc(CC(=O)O)cc3ccoc23)cc1`, in the assay with Mus musculus [1], the Relative potency is on record as less than 1.
As for `CC(C(=O)O)c1cc(C(=O)c2ccc(C=O)cc2)c2occc2c1` (stereo not drawn), the Relative potency in the assay with Mus musculus [1] is 45; with Rattus norvegicus [2] it was 1.3.
As for `CSc1ccc(C(=O)c2cc(CC(=O)O)cc3c2OCC3)cc1`, the Relative potency in the assay on Mus musculus [1] was 8; with Rattus norvegicus [2], 0.2.
As to `O=C(O)Cc1cc2c(c(C(=O)c3ccc(Cl)cc3)c1)OCC2`, the Relative potency in the assay on Mus musculus [1] is listed as 7; in the assay on Rattus norvegicus [2], 0.8.
Regarding `O=C(O)Cc1cc2c(c(C(=O)c3ccccc3)c1)OCC2`, the Relative potency with Mus musculus [1] amounted to 0.25; with Rattus norvegicus [2], 0.7.
On to `O=C(O)Cc1cc2c(c(C(=O)c3ccc(Cl)cc3)c1)SCC2`, for which the Relative potency in the assay with Mus musculus [1] and in the assay on Rattus norvegicus [2] was 0.6 each time.
What is called ED50 is the dose that gives a 50% effect, or the effect in half of the subjects. The low end stands for an effect at a small dose, the high end for a need for a large dose. In the case of `CSc1ccc(C(=O)c2cc(C(C)C(=O)O)cc3ccoc23)cc1` (stereo not drawn), the Relative potency is given as 25 in the assay on Mus musculus [1] and 18.6 in the assay on Rattus norvegicus [2]. The molecule also came in with a median effective dose (ED50) in the assay on Rattus norvegicus [3] not above 1 mg/kg.
Take `O=C(O)Cc1cc(C(=O)c2ccccc2)c2occc2c1`: the results for the Relative potency in the assay on Mus musculus [1] and in the assay with Rattus norvegicus [2] were 40 and 1, respectively.
On to `COc1ccc2c(c1)c(CC(=O)O)c(C)n2C(=O)c1ccc(Cl)cc1` [INDOMETHACIN], for which the median effective dose (ED50) in the assay listed under Mus musculus [4] was 1.16 mg/kg; in the assay on Rattus norvegicus [3] (Rattus norvegicus, po), 3 mg/kg. Also, the values for the Relative potency in the assay on Mus musculus [1] and in the assay on Rattus norvegicus [2] were 60 and 16, respectively.
`CSc1ccc(C(=O)c2cc(CC(=O)O)cc3ccoc23)cc1` [TIFURAC]: the ED50 in the assay listed under Mus musculus [4] is 1.2 mg/kg; with Rattus norvegicus [3] (Rattus norvegicus, po) it was not below 90 mg/kg. In addition, the results for the Relative potency in the assay on Mus musculus [1] and in the assay with Rattus norvegicus [2] were 57 and 3, respectively.
For the molecule `Cc1cc(CC(=O)O)n(C)c1C(=O)c1ccc(Cl)cc1` [ZOMEPIRAC], the 50% effective dose (ED50) is 1.75 mg/kg in the assay filed under Mus musculus [4] and 10 mg/kg in the assay on Rattus norvegicus [3] (Rattus norvegicus, po). Further, in the assay on Mus musculus [1], the Relative potency was found to be 40.

The record behind these values is ChEMBL document CHEMBL1123276, “Analgetic and antiinflammatory 7-aroylbenzofuran-5-ylacetic acids and 7-aroylbenzothiophene-5-ylacetic acids” (1986).
